VIM-2 inh: VIM-2 metallo-beta-lactamase inhibitors, primary screen, biochemical, epi-absorbance readout, Pseudomonas aeruginosa enzyme. purified VIM-2, nitrocefin hydrolysis, epi-absorbance fluorescence. inhibition, % at 5.6 µM. hit rate 0.89% among 290,000. AID 1527, 2009;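 active = inhibition above the mean of all tested compounds plus 3 SD, cutoff set per screening run, cut at about 7.5% in these data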;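 also: red hydrolysis product quenches plate fluorescence so inhibitors raise well fluorescence; 0% = enzyme with DMSO and 100% = DMSO without enzyme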
MEKK2wt PB1 HTS: modulators of MEK5 binding to wildtype MEKK2, primary screen, biochemical, multiplex bead flow cytometry, Alexa488-MEK5. Mitogen-activated protein kinase kinase kinase 2 (Homo sapiens), Q9Y2U5. Alexa488-MEK5 binding to MEKK2 WT; actives lie on both sides. binding response (% of control), % at 10 µM. hit rate 1.1% among 290,000. AID 1531, 2009; in the data active = binding response below about 67% or above about 130%
MEKK2mut PB1 HTS: MEK5 binding signal on mutant MEKK2 PB1, primary screen, biochemical, multiplex bead flow cytometry, Alexa488-MEK5; Alexa488-MEK5 binding to MEKK2 mutant; percent response, % at 10 µM; hit rate 0.35% among 290,000; AID 1530, 2009; in the data active = percent response above about 24%, passing the limit was not always enough
MEKK3 PB1 HTS: modulators of MEKK3-MEK5 PB1 binding, primary screen, biochemical, wildtype MEKK3, multiplex bead flow cytometry, Alexa488-MEK5; Mitogen-activated protein kinase kinase kinase 3 (Homo sapiens), Q99759; bead-based flow cytometry, Alexa488-MEK5 binding to MEKK3; actives lie on both sides; 0 = blocked by unlabeled MEK5, 100 = vehicle; binding response (% of control), % at 10 µM; hit rate 1.4% among 290,000; AID 1529, 2009;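 active = binding response more than 3 SD above or below the average of its plate-row segment, actives on both sides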;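 also: Alexa488 bead fluorescence after subtracting the streptavidin-only scavenger bead signal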
Target sequence (Q99759 whole entry, looked up): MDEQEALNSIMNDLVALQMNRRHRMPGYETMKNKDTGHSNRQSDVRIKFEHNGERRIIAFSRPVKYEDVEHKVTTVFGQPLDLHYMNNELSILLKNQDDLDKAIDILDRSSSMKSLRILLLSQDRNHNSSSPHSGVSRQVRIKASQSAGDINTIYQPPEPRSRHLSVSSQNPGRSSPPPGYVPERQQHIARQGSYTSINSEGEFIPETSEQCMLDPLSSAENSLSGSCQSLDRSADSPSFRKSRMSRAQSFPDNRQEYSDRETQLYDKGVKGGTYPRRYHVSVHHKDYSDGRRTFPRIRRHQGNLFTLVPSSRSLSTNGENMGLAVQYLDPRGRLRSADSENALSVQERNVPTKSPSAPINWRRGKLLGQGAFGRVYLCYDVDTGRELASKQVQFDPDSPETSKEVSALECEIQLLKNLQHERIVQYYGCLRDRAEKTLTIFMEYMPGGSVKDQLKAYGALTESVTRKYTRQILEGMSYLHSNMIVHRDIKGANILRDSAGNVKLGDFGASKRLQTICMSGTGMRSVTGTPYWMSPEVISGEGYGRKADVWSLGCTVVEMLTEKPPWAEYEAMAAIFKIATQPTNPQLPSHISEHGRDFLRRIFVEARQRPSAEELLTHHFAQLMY
IMP-1 inh-1: IMP-1 metallo-beta-lactamase inhibitors, primary screen, biochemical, epi-absorbance readout, Pseudomonas aeruginosa enzyme; inhibition, % at 5.6 µM; purified IMP-1, nitrocefin hydrolysis, epi-absorbance fluorescence; hit rate 0.45% among 290,000;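 active = inhibition above the mean plus 3 SD of all compounds in the same screening run, cut at about 4.5% in these data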;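 also: 0% = IMP-1 with DMSO and 100% = DMSO wells lacking enzyme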
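system = purified recombinant IMP-1 beta-lactamase | amount = 0.2 nM IMP-1, as dispensed | medium = HEPES buffer pH 7.1 with ZnSO4 and Brij 35 | times = 25 °C, 15 min preincubation, 25 min reaction | detection = plate fluorescence quenching by hydrolysis product, ex 480/em 530 nm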
IMP-1 inh-2: IMP-1 metallo-beta-lactamase inhibitors, confirmation, selectivity assay for selective VIM-2 inhibitor project, biochemical, epi-absorbance readout, triplicate. inhibition, % at 5.6 µM. 1,300 tested, under 10 active. purified IMP-1, nitrocefin hydrolysis, epi-absorbance fluorescence. shares compounds with VIM-2 inh; call rule not given here;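 also: 0% = enzyme with vehicle and 100% = vehicle without enzyme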
VIM-2 FRET inh: VIM-2 inhibitors in FRET format, confirmation, artefact control for selective VIM-2 inhibitor project, biochemical, epi-absorbance artifact exclusion. inhibition, % at 5.6 µM. shares compounds with VIM-2 inh. hit rate 23% among 1,300. purified VIM-2, CCF2 FRET substrate hydrolysis;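 active = inhibition above the mean of all tested compounds plus 3 SD, cut at about 19% in these data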;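 also: 0% = VIM-2 plus DMSO and 100% = no enzyme wells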
TEM-1 counter: TEM-1 serine beta-lactamase inhibitors, counter-screen for VIM-2 inhibitor project, biochemical, epi-absorbance, HTS. shares compounds with VIM-2 inh. Purified TEM-1, nitrocefin hydrolysis, epi-absorbance fluorescence. inhibition, % at 5.6 µM. hit rate 3% among 1,300. AID 1866, 2009;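 active = inhibition above that campaign's mean inhibition plus 3 SD, cut at about 0.46% in these data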;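 also: 0% = TEM-1 with DMSO and 100% = TEM-1 with 100 µM potassium clavulanate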
VIM-2 inh conf: VIM-2 metallo-beta-lactamase inhibitors, confirmation, biochemical, epi-absorbance, hits shared with IMP-1 screen. shares compounds with VIM-2 inh. purified VIM-2, nitrocefin hydrolysis. inhibition, % at 5.6 µM. hit rate 96% among 1,300;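 active = inhibition of the VIM-2 beta-lactamase enzyme above about 11% from the earlier first-round screen, limit read from the data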;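 also: 0% = VIM-2 with DMSO and 100% = buffer wells without enzyme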
* marks the source's active call; other numbers are inactive results; . = no result given; [ ] = another dose, or the depositor's remark. Only some compounds are listed: those with a hit (about 3.4% of all), similar ones and a draw of the others.

SMILES	VIM-2 inh	MEKK2wt PB1 HTS	MEKK2mut PB1 HTS	MEKK3 PB1 HTS	IMP-1 inh-1	others
COc1ccc(C(=O)NCC(=O)OCC(=O)NCCC2=CCCCC2)cc1	-2	96	-3	100	-3
CCCCCCOc1ccc(N2C(=O)CC(SCCN)C2=O)cc1 (stereo not drawn)	15*	116	6	106	-4	IMP-1 inh-2=-2;VIM-2 FRET inh=6;TEM-1 counter=-6;VIM-2 inh conf=5
CC(=O)Oc1ccc(/C=N\NC(=O)c2cc3c(ccc4ccccc43)o2)cc1	-2	97	6	99	4.9*
CCN(CC)CC(O)Cn1c2ccccc2c2ccccc21 (stereo not drawn)	0	105	9	105	-1
COc1ccc2[nH]c(C(=O)O)c(CCNC(C)=O)c2c1	1	.	.	.	-1
CC(=C/C(=O)O)/C=C/c1ccc([N+](=O)[O-])cc1	14*	105	20	109	-3	IMP-1 inh-2=-3;VIM-2 FRET inh=0;TEM-1 counter=-5;VIM-2 inh conf=7
COc1cccc(-n2c(CCn3nc(C)c([N+](=O)[O-])c3C)n[nH]c2=S)c1	14*	93	-5	90	-3	IMP-1 inh-2=-3;VIM-2 FRET inh=38*;TEM-1 counter=-4;VIM-2 inh conf=25*
O=C(O)CC/C(=C\c1cccc(NC(=O)c2ccccc2Cl)c1)c1nc2ccccc2s1	0	89	-7	97	-1
COc1ccc(NC(=O)COc2cccc3c2CCN(Cc2cccnc2)C3=O)c(OC)c1	14*	111	10	106	0	IMP-1 inh-2=-2;VIM-2 FRET inh=-5;TEM-1 counter=-5;VIM-2 inh conf=23*
O=C(Cn1[nH]c(=O)c2ccccc2c1=O)NC1CCN(Cc2ccccc2)CC1	20*	96	-6	94	-3	IMP-1 inh-2=-3;VIM-2 FRET inh=-4;TEM-1 counter=-4;VIM-2 inh conf=36*
CCOc1cc(/C=N/n2cnnc2)ccc1OC(=O)c1cccc([N+](=O)[O-])c1	13*	103	5	104	1	IMP-1 inh-2=-4;VIM-2 FRET inh=-1;TEM-1 counter=-4;VIM-2 inh conf=14*
COc1cc(-c2nc3ccc(N4CCN(C)CC4)cc3[nH]2)cc(OC)c1OC	13*	105	-2	98	2	IMP-1 inh-2=-4;VIM-2 FRET inh=0;TEM-1 counter=-8;VIM-2 inh conf=26*
CCOC(=O)CSCC(=O)N1N=C(c2cccs2)CC1c1ccc(F)cc1 (stereo not drawn)	-2	109	7	107	-1
S=c1[nH]nc(-c2ccco2)n1C1CCCCC1	25*	90	19	105	-2	IMP-1 inh-2=-3;VIM-2 FRET inh=52*;TEM-1 counter=-6;VIM-2 inh conf=34*
COc1ccc(-c2cc(C(F)(F)F)nc(SCCC(=O)N3CCCC3)n2)cc1	-1	104	5	110	0
C=CCc1ccccc1OCC(O)CN1C(=O)c2ccccc2C1=O (stereo not drawn)	0	100	1	101	2
CCN(CC)CCn1nc2c3c(cccc3c1=O)-c1ccccc1-2	17*	101	-1	103	-1	IMP-1 inh-2=-3;VIM-2 FRET inh=2;TEM-1 counter=-6;VIM-2 inh conf=29*
C=CCNC(=O)CSc1ncc2c(n1)-c1c(csc1SC)CC2	1	101	7	102	0
Clc1ccc(-c2csc(=Nc3cccnc3)n2CCCn2ccnc2)cc1Cl	30*	113	7	109	-1	IMP-1 inh-2=-3;VIM-2 FRET inh=-28;TEM-1 counter=-8;VIM-2 inh conf=35*
Cc1c(C)c2ccc(OC(C)C(=O)NCCCn3ccnc3)c(C)c2oc1=O (stereo not drawn)	45*	107	9	106	0	IMP-1 inh-2=-2;VIM-2 FRET inh=-4;TEM-1 counter=-11;VIM-2 inh conf=54*
CCN(CC)c1cc(C)c(C#N)c2nc3ccccc3n12	-3	93	2	88	-4
CCN1/C(=C/C(C)=O)Sc2ccc(OC)cc21	-4	99	1	102	-5
CN(C)CCN(C(=O)c1ccc2ccccc2c1)c1nc2cc3c(cc2s1)OCCO3	-2	125	13	102	-3
CCN(CC)CCNc1ccc(CO)c2sc3ccccc3c(=O)c12	24*	103	8	91	-3	IMP-1 inh-2=1;VIM-2 FRET inh=-1;TEM-1 counter=-8;VIM-2 inh conf=35*
O=C(NCCc1c[nH]c2ccccc12)C(=O)c1c[nH]c2ccccc12	3	103	3	102	-4
SMILES	VIM-2 inh	MEKK2wt PB1 HTS	MEKK2mut PB1 HTS	MEKK3 PB1 HTS	IMP-1 inh-1	others
CCOC(=O)C1=C(CC)Nc2ccccc2N=C1NC(=O)c1ccc(S(=O)(=O)N2CCCC2)cc1	0	95	-4	101	-1
Cn1c(-c2ccccc2)cnc1N	-4	108	3	103	-3
CCC1Oc2ccc(C)cc2N(CC(=O)N(Cc2cccnc2)Cc2ccc(C)o2)C1=O (stereo not drawn)	-2	97	-4	96	-6
COc1ccc(Cc2nc3ccccc3[nH]c2=O)cc1	-2	97	-1	96	-3
COc1ccc(/C=C2/SC(=S)N(CCCC(=O)Nc3ccccc3C(=O)O)C2=O)cc1	-1	103	9	104	-2
CCOc1ccccc1C(=O)Nc1cccc(-c2ccc3nncn3n2)c1	21*	100	-2	100	0	IMP-1 inh-2=-3;VIM-2 FRET inh=1;TEM-1 counter=-8;VIM-2 inh conf=31*
Cc1c(OCC(=O)N2CCC(C(N)=O)CC2)ccc2c3c(c(=O)oc12)CCCC3	12*	99	-1	100	-1	IMP-1 inh-2=-3;VIM-2 FRET inh=-3;TEM-1 counter=-15;VIM-2 inh conf=19*
Cc1ccc2c(c1)c1nc3ccccc3nc1n2C	14*	101	8	104	1	IMP-1 inh-2=-1;VIM-2 FRET inh=1;TEM-1 counter=-4;VIM-2 inh conf=16*
COc1cc(NC(=O)C2=C(C)OCCS2)c(Cl)cc1C(=O)NCCN(C)C	14*	97	-1	94	-2	IMP-1 inh-2=-2;VIM-2 FRET inh=4;TEM-1 counter=-9;VIM-2 inh conf=27*
N#Cc1nc(COc2ccc(F)cc2)oc1N1CCN(Cc2ccccc2)CC1	-1	.	.	.	-2
CN1C(=O)c2cccc(NCCCN3C(=O)c4ccccc4C3=O)c2C1=O	-3	102	1	103	0
COc1ccc(CCn2c(SCCN3CCCCC3)nc3ccccc3c2=O)cc1OC	75*	114	-5	106	-3	IMP-1 inh-2=-2;VIM-2 FRET inh=0;TEM-1 counter=-5;VIM-2 inh conf=84*
CC(=O)C1=C(O)C(=O)N(c2cc(C(C)(C)C)on2)C1c1ccc(C(C)C)cc1 (stereo not drawn)	-1	96	-3	95	-3
S=C(c1ccc(-c2ccccc2Cl)o1)N1CCOCC1	0	95	3	101	-1
COc1ccc(C2=Nn3c(nnc3-c3ccncc3)SC2)cc1OC	64*	102	0	99	1	IMP-1 inh-2=-2;VIM-2 FRET inh=0;TEM-1 counter=-4;VIM-2 inh conf=75*

Screens as filed in PubChem.
